pEC50, pKi: −log10 of the molar value. Marks after values point to notes of the source that are not given here.
What was measured:
TRH-R1 [1] = target: T1, TRH-R1 (Mus musculus, UniProt P21761); test: Signaling; format: cell-based
T1 sequence (P21761 1-393): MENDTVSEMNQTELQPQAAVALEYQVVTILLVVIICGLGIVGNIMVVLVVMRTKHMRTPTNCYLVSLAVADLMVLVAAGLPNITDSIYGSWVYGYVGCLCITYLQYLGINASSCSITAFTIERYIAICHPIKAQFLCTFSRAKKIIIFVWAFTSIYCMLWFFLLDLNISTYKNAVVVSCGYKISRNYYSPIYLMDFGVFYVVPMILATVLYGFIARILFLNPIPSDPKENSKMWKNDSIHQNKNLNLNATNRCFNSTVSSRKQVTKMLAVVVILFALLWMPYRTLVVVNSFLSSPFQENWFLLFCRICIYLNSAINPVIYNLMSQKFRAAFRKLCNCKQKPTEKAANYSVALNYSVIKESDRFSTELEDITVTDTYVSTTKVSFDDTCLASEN
In short: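 HEK 293EM cells stably expressing TRH-R1, grown in DMEM with 10 % FBS and hygromycin, were seeded at 1.5 × 10^5 cells/well. After 16 h they were calcium-phosphate co-transfected with CREB and a CREB-driven luciferase reporter. Various concentrations of test compound were added in 1 % FBS medium for 6 h at 37 °C. Lysate luminescence was then read for 10 s, with 0.4 mM luciferin and 2 mM ATP. Data are from duplicates in three experiments.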

TRH-R1 [2] = target: T1, TRH-R1; test: Receptor binding assay, competition with [3H][Nτ
Swiss albino mice = test: Antagonism of pentobarbital-induced sleeping time; format: in vivo; conditions: 10 μmol kg^−1 i.v.; for Sleep Time: pentobarbital 50 mg kg^−1 i.p. 10 min later, mean ± SEM; for Decrease in Sleep Time: (1−S/C)×100 relative to control, negative = increase; for effect on pentobarbital-induced sleeping time (in words): compared with control group
TRH-R2 [3] = test: Receptor binding assay, competition with [3H][Nτ; conditions: ratio of Ki at TRH-R1 and TRH-R2; direction differs between compounds
TRH-R2 [4] = test: Signaling; format: cell-based; conditions: ratio of EC50 at TRH-R1 and TRH-R2
In short: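 HEK 293EM cells stably expressing TRH-R1 or TRH-R2 were co-transfected with CREB and a CREB-luciferase reporter by calcium phosphate. […] Lysates were read by luminescence (0.4 mM luciferin, 2 mM ATP, 10 s). EC50 (μM) was found at each subtype, mean ±SD, duplicates, three experiments.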

mice [5] = test: Pentylenetetrazole; format: in vivo; conditions: 10 μmol kg^−1 i.v. 10 min prior to PTZ 65 mg kg^−1 i.p.; mean ± SEM
mice [6] = test: Maximal electric shock; format: in vivo; conditions: 10 μmol kg^−1 i.v. 10 min prior to MES 45 mA for 0.2 s; mean ± SEM
In short: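 Male Swiss albino mice (20–30 g, n = 6–8/group) received saline vehicle or test compound at 10 μmol kg−1 i.v. via the tail vein. MES (45 mA, corneal electrode, 0.2 s) was applied 10 min later, and the duration of tonic hind limb extension was recorded. Data were analysed by one-way ANOVA with Tukey test versus saline.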

Row | Structure (SMILES) | pEC50 (TRH-R1 [1]) | pKi (TRH-R1 [2]) | Sleep Time (Swiss albino mice) | Decrease in Sleep Time (Swiss albino mice) [%] | further results
1 | CC(C)n1cnc(C[C@H](NC(=O)[C@@H]2CCC(=O)C2)C(=O)N2CCC[C@H]2C(N)=O)c1 [Compd 21 d, (1R)-3-Ocp-L-His(1-isopropyl)-L-ProNH2] | < 4.30 | < 4.30 | 123.2 ± 5.9 min | −36.8 | –
2 | CN1C=C(C[C@H](NC(=O)[C@@H]2CCCC(=O)N2)C(=O)N2CCC[C@H]2C(N)=O)C23CC4CC(CN=C12)CC(C4)C3 [Compd 16 m, L-pAad-L-His[1-methyl-2-(adamantan-1-yl)]-L-ProNH2] | – | – | 76.0 ± 10.9 min | 15.4 | –
3 | CC(C)c1nc(C[C@H](NC(=O)[C@@H]2CCC(=O)C2)C(=O)N2CCC[C@H]2C(N)=O)cn1C [Compd 22 i, (1R)-3-Ocp-L-His(1-methyl-2-isopropyl)-L-ProNH2] | – | < 4.30 | 39.8 ± 5.5 ^[b, ^c] min | 55.6 | –
4 | Cn1cc(C[C@H](NC(=O)[C@@H]2CCC(=O)N2)C(=O)N2CCC[C@H]2C(N)=O)nc1C(C)(C)C [Compd 10 c, L-pGlu-L-His(1-methyl-2-tert-butyl)-L-ProNH2] | < 4.30 | < 4.30 | 59.6 ± 5.5 min | 32.5 | –
5 | Cn1cc(C[C@H](NC(=O)[C@@H]2CCCC(=O)N2)C(=O)N2CCC[C@H]2C(N)=O)nc1C(C)(C)C [Compd 16 j, L-pAad-L-His(1-methyl-2-tert-butyl)-L-Pro-NH2] | < 4.30 | < 4.30 | 93.1 ± 4.5 min | −3.6 | –
6 | CCCC1=NC=CC=CC=C2CN1C=C2C[C@H](NC(=O)[C@@H]1CCC(=O)N1)C(=O)N1CCC[C@H]1C(N)=O [Compd 10 h, L-pGlu-L-His(1-benzyl-2-propyl)-L-ProNH2] | – | – | 105.1 ± 5.76 min | −18.8 | effect on pentobarbital-induced sleeping time (in words) (Swiss albino mice): increased the sleeping time significantly
7 | CC(C)c1nc(C[C@H](NC(=O)[C@@H]2CCC(=O)N2)C(=O)N2CCC[C@H]2C(N)=O)cn1C [Compd 10 b, L-pGlu-L-His(1-methyl-2-isopropyl)-L-ProNH2] | < 4.30 | < 4.30 | 66.2 ± 9.8 min | 25.1 | effect on pentobarbital-induced sleeping time (in words) (Swiss albino mice): significant decrease in sleeping time
8 | CCCc1nc(C[C@H](NC(=O)[C@@H]2CCC(=O)N2)C(=O)N2CCC[C@H]2C(N)=O)cn1C [Compd 10 a, L-pGlu-L-His(1-methyl-2-propyl)-L-ProNH2] | 6.54 | 6.49 | 41.7 ± 6.1 ^[b] min | 52.7 | Fold Selectivity (Ki) (TRH-R2 [3]): 1.9; Fold Selectivity (EC50) (TRH-R2 [4]): 11; effect on pentobarbital-induced sleeping time (in words) (Swiss albino mice): significant decrease in sleeping time
9 | CCn1cnc(C[C@H](NC(=O)[C@@H]2CCC(=O)C2)C(=O)N2CCC[C@H]2C(N)=O)c1 [Compd 21 b, (1R)-3-Ocp-L-His(1-ethyl)-L-ProNH2] | 6.85 | 7.00 | – | – | Fold Selectivity (Ki) (TRH-R2 [3]): 3.2; PTZ: Clonic Convulsions Frequency (mice [5]): 1.3 ± 0.21 min⁻¹; PTZ: Clonic Convulsions Onset (mice [5]): 149 ± 8 ^*^, ^** s; Fold Selectivity (EC50) (TRH-R2 [4]): 4.7; MES: Hind Limb Extension Duration (mice [6]): 11.3 ± 1.4 s
10 | CCCc1nc(C[C@H](NC(=O)[C@@H]2CCC(=O)C2)C(=O)N2CCC[C@H]2C(N)=O)cn1C [Compd 22 h, (1R)-3-Ocp-L-His(1-methyl-2-propyl)-L-ProNH2] | < 4.30 | < 4.30 | 80.2 ± 2.4 min | 10.7 | –
11 | CN1C=C(C[C@H](NC(=O)[C@@H]2CCC(=O)C2)C(=O)N2CCC[C@H]2C(N)=O)C2CCCCCN=C21 (stereo partly drawn) [Compd 22 k, (1R)-3-Ocp-L-His(1-methyl-2-cyclohexyl)-L-ProNH2] | – | – | 106.2 ± 3.0 min | −18.1 | –
12 | Cn1cnc(C[C@H](NC(=O)[C@@H]2CCC(=O)C2)C(=O)N2CCC[C@H]2C(N)=O)c1 [Compd 21 a, (1 R)-3-Ocp-L-His(1-methyl)-L-ProNH2] | 7.30 | 6.77 | – | – | Fold Selectivity (Ki) (TRH-R2 [3]): 10.6; decrease in binding affinity for TRH-R1 relative to TRH (TRH-R1 [2]; Ki compared with TRH): 10 fold; PTZ: Clonic Convulsions Frequency (mice [5]): 1.3 ± 0.33 min⁻¹; PTZ: Clonic Convulsions Onset (mice [5]): 153 ± 7 ^*^, ^** s; Fold Selectivity (EC50) (TRH-R2 [4]): 24; MES: Hind Limb Extension Duration (mice [6]): 10.0 ± 0.60 s
13 | CCCc1nc(C[C@H](NC(=O)[C@@H]2CCCC(=O)N2)C(=O)N2CCC[C@H]2C(N)=O)cn1C [Compd 16 h, L-pAad-L-His(1-methyl-2-propyl)-L-ProNH2] | – | – | 98.1 ± 9.4 min | −9.1 | –
14 | CC(C)c1nc(C[C@H](NC(=O)[C@@H]2CCCC(=O)N2)C(=O)N2CCC[C@H]2C(N)=O)cn1C [Compd 16 i, L-pAad-L-His(1-methyl-2-isopropyl)-L-ProNH2] | – | – | 124.3 ± 5.8 min | −38.2 | –
15 | Cn1cc(C[C@H](NC(=O)[C@@H]2CCC(=O)C2)C(=O)N2CCC[C@H]2C(N)=O)nc1C(C)(C)C [Compd 22 j, (1R)-3-Ocp-L-His(1-methyl-2-tert-butyl)-L-ProNH2] | – | – | 89.8 ± 3.0 min | −0.01 | –
16 | CCCn1cnc(C[C@H](NC(=O)[C@@H]2CCC(=O)C2)C(=O)N2CCC[C@H]2C(N)=O)c1 [Compd 21 c, (1R)-3-Ocp-L-His(1-propyl)-L-ProNH2] | 5.34 | 5.09 | – | – | Fold Selectivity (Ki) (TRH-R2 [3]): 1.5; PTZ: Clonic Convulsions Frequency (mice [5]): 1.3 ± 0.21 min⁻¹; PTZ: Clonic Convulsions Onset (mice [5]): 68 ± 3 s; Fold Selectivity (EC50) (TRH-R2 [4]): 4; MES: Hind Limb Extension Duration (mice [6]): 12.3 ± 0.90 s
17 | CN1C=C(C[C@H](NC(=O)[C@@H]2CCCC(=O)N2)C(=O)N2CCC[C@H]2C(N)=O)C2CCCCN=C21 (stereo partly drawn) [Compd 16 k] | – | – | 108.1 ± 14.4 min | −20.2 | –
18 | CC(C)(C)C1=NC=CC=CC=C2CN1C=C2C[C@H](NC(=O)[C@@H]1CCC(=O)C1)C(=O)N1CCC[C@H]1C(N)=O [Compd 22 c, (1R)-3-Ocp-L-His(1-benzyl-2-tert-butyl)-L-ProNH2] | – | – | 91.6 ± 3.8 min | −1.9 | –
19 | NC(=O)[C@@H]1CCCN1C(=O)[C@H](CC1=CN2CC1=CC=CC=CC1CCCCN=C12)NC(=O)[C@@H]1CCC(=O)N1 (stereo partly drawn) [Compd 10 l, L-pGlu-L-His(1-benzyl-2-cyclopentyl)-L-ProNH2] | – | – | 163.3 ± 18.7 ^[b, ^c] min | −84.7 | effect on pentobarbital-induced sleeping time (in words) (Swiss albino mice): increased the sleeping time significantly
20 | NC(=O)[C@@H]1CCCN1C(=O)[C@H](CC1=CN2CC1=CC=CC=CC1CCN=C12)NC(=O)[C@@H]1CCC(=O)C1 (stereo partly drawn) [Compd 22 d, (1R)-3-Ocp-L-His(1-benzyl-2-cyclopropyl)-L-ProNH2] | – | – | 104.9 ± 5.5 min | −16.7 | –

— PMC3479646 (ChemMedChem, 2011)
